Results pooled from the literature.
Lines come from different studies, so protocols differ.
ADORA2B: Adenosine receptor A2b (ADORA2B, Homo sapiens, UniProt P29275)
Melanocortin receptor 3: Melanocortin receptor 3 (Mus musculus, UniProt P33033)
PBRM1 bromodomain: Protein polybromo-1, bromodomain (PBRM1, Homo sapiens, UniProt Q86U86)

| Structure (SMILES) | target | effect on | action | method | notes | measurement | value |
| --- | --- | --- | --- | --- | --- | --- | --- |
| CCCCCC(C)N1CCCn2c1nc1c2c(=O)n(C)c(=O)n1C (stereo not shown) | ADORA2B | ligand displacement |  | radioligand | cell membranes | Ki | > 10 µM |
| Nc1nc2c(ncn2[C@@H]2O[C@H](COP(=O)(O)OP(=O)(O)O)[C@@H](OP(=O)(O)OP(=O)(O)O)[C@H]2O)c(=O)[nH]1 | speC (Escherichia coli, UniProt P21169) | binding |  | ITC |  | Kd | 1.6 µM |
| CCCCCN1CCCn2c1nc1c2c(=O)n(C)c(=O)n1C | ADORA2B | ligand displacement |  | radioligand | cell membranes | Ki | > 10 µM |
| CCCCCCCC/C=C\CCCCCCCC(=O)SCCNC(=O)CCNC(=O)[C@H](O)C(C)(C)COP(=O)(O)OP(=O)(O)OC[C@H]1O[C@@H](n2cnc3c(N)ncnc32)[C@H](O)[C@@H]1OP(=O)(O)O | fadR (Vibrio cholerae, UniProt Q9KQU8) | binding |  | ITC |  | Kd | 0.006 µM |
| Cc1[nH]c2ccccc2c1CCNC(=O)c1ccc(N(C)C)cc1 | Prostaglandin E2 receptor EP2 subtype (PTGER2, Homo sapiens, UniProt P43116) | cAMP | antagonist | TR-FRET |  | Kb | ~0.01 µM |
| CC(=O)N[C@H](C(=O)N1C[C@H](O)C[C@H]1C(=O)NCc1ccc(-c2scnc2C)cc1)C(C)(C)SCCCCCCNC(=O)C[C@@H]1N=C(c2ccc(Cl)cc2)c2c(sc(C)c2C)-n2c(C)nnc21 | Bromodomain-containing protein 2, BD1 (BRD2, Homo sapiens, UniProt P25440) | binding |  | ITC |  | Kd | 0.111 µM |
| CCOc1cc(-c2nncn2C)ccc1Nc1ncc2cc(C)nc(NCC(C)(C)C)c2n1 | Dual serine/threonine and tyrosine protein kinase (DSTYK, Homo sapiens, UniProt Q6XUX3) | binding |  | competition with immobilised ligand |  | Kd | 0.17 µM |
| N=C(N)NCCC[C@H](NC(=O)[C@H](CC(=O)O)NC(=O)[C@H](Cc1c[nH]c2ccccc12)NC(=O)[C@H](CCCNC(=N)N)NC(=O)[C@H](Cc1ccccc1)NC(=O)[C@H](Cc1c[nH]cn1)NC(=O)CN)C(=O)N[C@@H](Cc1ccccc1)C(=O)NCC(=O)O | Melanocortin receptor 3 | reporter gene | agonist |  |  | EC50 | 0.76 µM |
| COc1cc(Nc2ncc3c(n2)-c2ccc(Cl)cc2C(c2c(F)cccc2OC)=NC3)ccc1C(=O)O | Tyrosine-protein kinase Tec (TEC, Homo sapiens, UniProt P42680) | binding |  |  | lysate | Kd | 9.86 µM |
| C=CN1CCCn2c1nc1c2c(=O)n(C)c(=O)n1C | ADORA2B | ligand displacement |  | radioligand | cell membranes | Ki | > 10 µM |
| Cc1cc2nc3c(=O)[nH]c(=O)nc-3n(C[C@H](O)[C@H](O)[C@H](O)COP(=O)(O)OP(=O)(O)OC[C@H]3O[C@@H](n4cnc5c(N)ncnc54)[C@H](O)[C@@H]3O)c2cc1C | Muscleblind-like protein 1 (Homo sapiens, UniProt Q9NR56) | binding |  |  | lysate | Kd | 0.023 µM |
| CC(C)CC(C)N1CCCn2c1nc1c2c(=O)n(C)c(=O)n1C (stereo not shown) | ADORA2B | ligand displacement |  | radioligand | cell membranes | Ki | > 10 µM |
| N=C(N)NCCC[C@H](NC(=O)[C@H](CC(=O)O)NC(=O)[C@H](Cc1c[nH]c2ccccc12)NC(=O)[C@H](CCCNC(=N)N)NC(=O)[C@H](Cc1ccccc1)NC(=O)[C@@H](N)Cc1c[nH]cn1)C(=O)N[C@@H](Cc1ccccc1)C(=O)NCC(=O)O | Melanocortin receptor 3 | reporter gene | agonist |  |  | EC50 | 2.67 µM |
| CCNC(=O)[C@H]1O[C@@H](n2cnc3c(N)nc(NN=CC4CCC=CO4)nc32)[C@H](O)[C@@H]1O (stereo partly shown) | ADORA2B | GTPγS binding | agonist |  | cell membranes | EC50 | 17.4 µM |
| CNC(=O)COc1cc2cc(Nc3nc(N4CCC(C(=O)NCCCCCCCNC(=O)C[C@@H]5N=C(c6ccc(Cl)cc6)c6c(sc(C)c6C)-n6c(C)nnc65)CC4)ncc3Cl)cc(OC)c2n(C)c1=O | B-cell lymphoma 6 protein (BCL6, Homo sapiens, UniProt P41182, C67R/C84N/C8Q) | binding |  | ITC |  | Kd | > 1000 µM |
| CCCCN1CCCn2c1nc1c2c(=O)n(CCC)c(=O)n1CCC | ADORA2B | ligand displacement |  | radioligand | cell membranes | Ki | 1.32 µM |
| CSCC[C@H](N)C(=O)NCC(=O)N[C@@H](Cc1c[nH]cn1)C(=O)N[C@@H](Cc1ccccc1)C(=O)N[C@@H](CCCNC(=N)N)C(=O)N[C@@H](Cc1c[nH]c2ccccc12)C(=O)N[C@@H](CC(=O)O)C(=O)N[C@@H](CCCNC(=N)N)C(=O)N[C@@H](Cc1ccccc1)C(=O)NCC(=O)O | Melanocortin receptor 3 | reporter gene | agonist |  |  | EC50 | 0.26 µM |
| CCC(C)N1CCCn2c1nc1c2c(=O)n(C)c(=O)n1C (stereo not shown) | ADORA2B | ligand displacement |  | radioligand | cell membranes | Ki | > 10 µM |
| CSCC[C@H](NC(=O)[C@@H](N)Cc1ccc(O)cc1)C(=O)N[C@@H](Cc1c[nH]cn1)C(=O)N[C@@H](Cc1ccccc1)C(=O)N[C@@H](CCCNC(=N)N)C(=O)N[C@@H](Cc1c[nH]c2ccccc12)C(=O)N[C@@H](Cc1ccccc1)C(=O)O | Melanocortin receptor 3 | reporter gene | agonist |  |  | EC50 | 10.4 µM |
| CCCCOc1nc(N)c2[nH]c(=O)n(CCN)c2n1 | Toll-like receptor 7 (TLR7, Homo sapiens, UniProt Q9NYK1) | reporter gene | agonist |  |  | EC50 | 127 µM |
| N=C(N)NCCC[C@H](NC(=O)[C@H](CC(=O)O)NC(=O)[C@H](Cc1c[nH]c2ccccc12)NC(=O)[C@@H](N)CCCNC(=N)N)C(=O)N[C@@H](Cc1ccccc1)C(=O)NCC(=O)O | Melanocortin receptor 3 | reporter gene | agonist |  |  | EC50 | > 100 µM |
| COCCOc1ccc(N2CCN(CCn3ncc4c3nc(N)n3nc(-c5ccco5)nc43)CC2)cc1 | ADORA2B | ligand displacement |  | radioligand | cell membranes | Ki | > 1 µM |
| N=C(N)NCCC[C@H](NC(=O)[C@H](Cc1ccccc1)NC(=O)[C@@H](N)Cc1cnc[nH]1)C(=O)N[C@@H](Cc1c[nH]c2ccccc12)C(=O)O | Melanocortin receptor 3 | reporter gene | agonist |  |  | EC50 | > 100 µM |
| CCCCN1CCC(COC(=O)c2ccc(N)c(OCF)c2)CC1 | Muscarinic acetylcholine receptor M1 (CHRM1, Homo sapiens, UniProt P11229) | cell-free assay |  | radioligand |  | Ki | > 10 µM |
| CSCC[C@H](NC(=O)[C@@H](NC(=O)[C@@H](N)Cc1ccc(O)cc1)C(C)C)C(=O)NCC(=O)N[C@@H](Cc1c[nH]cn1)C(=O)N[C@@H](Cc1ccccc1)C(=O)N[C@@H](CCCNC(=N)N)C(=O)N[C@@H](Cc1c[nH]c2ccccc12)C(=O)N[C@@H](CC(=O)O)C(=O)O | Melanocortin receptor 3 | reporter gene | agonist |  |  | EC50 | 0.8 µM |
| Cc1ncsc1-c1ccc(CNC(=O)[C@@H]2C[C@@H](O)CN2C(=O)[C@@H](NC(=O)C2(F)CC2)C(C)(C)C)c(OCCOCCOCCN2CCN(c3cc(-c4ccccc4O)nnc3N)CC2)c1 | PBRM1 bromodomain | binding |  | SPR |  | Kd | 2.7 µM |
| N=C(N)NCCC[C@H](N)C(=O)N[C@@H](Cc1ccccc1)C(=O)NCC(=O)O | Melanocortin receptor 3 | reporter gene | agonist |  |  | EC50 | > 100 µM |
| Cc1ncsc1-c1ccc(CNC(=O)[C@@H]2C[C@H](O)CN2C(=O)[C@@H](NC(=O)C2(F)CC2)C(C)(C)C)c(OCCOc2ccc(CN3CCN(c4cc(-c5ccccc5O)nnc4N)CC3)cc2)c1 | PBRM1 bromodomain | binding |  | SPR |  | Kd | 0.62 µM |
